# HePTP inh – inhibitors of human HePTP phosphatase, primary screen, biochemical, absorbance, leukemia target. Tyrosine-protein phosphatase non-receptor type 7 (Homo sapiens), P35236. recombinant HePTP phosphatase activity, OD absorbance. inhibition, % at 20 µM. 110,000 compounds, 0.64% hits; in the data active means inhibition above about 50%;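 further: plate controls were vehicle for no effect and reference inhibitor for full effect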
# Target sequence (P35236 whole entry, looked up): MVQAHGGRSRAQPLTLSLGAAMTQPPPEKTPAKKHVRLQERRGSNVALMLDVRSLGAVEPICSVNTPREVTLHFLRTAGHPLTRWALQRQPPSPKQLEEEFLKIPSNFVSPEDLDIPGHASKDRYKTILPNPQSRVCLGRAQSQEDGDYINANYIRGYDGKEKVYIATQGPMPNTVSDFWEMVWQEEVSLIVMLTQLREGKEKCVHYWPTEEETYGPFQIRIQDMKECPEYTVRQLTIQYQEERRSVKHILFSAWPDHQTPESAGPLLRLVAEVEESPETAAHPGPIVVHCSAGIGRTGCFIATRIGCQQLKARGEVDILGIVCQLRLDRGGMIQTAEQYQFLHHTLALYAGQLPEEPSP
# AP ELISA ortho – alternative complement pathway inhibitors, primary screen, biochemical, ELISA, human serum, orthogonally pooled compounds. LPS-coated ELISA, C3 deposition; tested in compound mixtures. inhibition, % at 5 µM. 62,000 compounds, 0.08% hits. AID 1235, 2008;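 active means inhibition above 30% in each of the two pooled mixtures holding the compound, so the lower value exceeds 30%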;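 further: 0% = serum in Mg-EGTA without compound and 100% = EDTA serum blank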
#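 Test system: human serum alternative complement pathway, C3 deposition on LPS-coated wells; also added: Plate-bound LPS; doses: 5 µM per compound in ten-compound mixtures; schedule: 1 h at 37 °C; detection: Anti-C3 ELISA, OD 450 nm; evaluation: percent inhibition of C3 deposition onto LPS; repeats: two pool placements per compound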
# A340 absorber – compound light absorbance at 340 nm, profiling panel, artefact control, biochemical, MLSMR library, data from PS, PMK, MK assays. 65,000 tested, under 10 active. fold change at 10 µM. compound absorbance at 340 nm, fold over control;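 active means at 10 µM dose, initial 340 nm absorbance at least 2 fold that of control wells; inactive means change under 2 fold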;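 further: initial absorbance extrapolated from kinetic A340 decline of NADH oxidation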
# Starred values were filed as active, the others as inactive; nt = no result shown. Only some compounds are listed: those with a hit (about 0.62% of all), similar ones and a draw of the others.
SMILES,HePTP inh,AP ELISA ortho,A340 absorber
O=C1NC(=S)N(c2ccc(Cl)cc2)C(=O)/C1=C/C=C/c1ccccc1,62*,nt,nt
O=C(CN1CCCCC1)n1c2c(c3ccccc31)CCCC2,-8,nt,nt
O=C(CSCC(=O)Nc1cccc(C(F)(F)F)c1)Nc1ccccc1,-2,nt,nt
CCOc1cccc(/C=N\N2CCN(c3ccccc3OC)CC2)c1O,6,nt,nt
O=C(Nc1ccccc1C(=O)N1CCOCC1)c1ccco1,-2,6,1
O=C(/C=C/c1ccc(/C=C/C(=O)c2cccc(N3C(=O)C=CC3=O)c2)cc1)c1cccc(N2C(=O)C=CC2=O)c1,10,nt,nt
Cc1ccc(C(C)C)c(OCC(=O)Nc2ccc(NC(=O)c3ccco3)cc2)c1,-2,nt,nt
CCOc1ccccc1/C=C1/C(=O)NN(c2ccc(C)c(Cl)c2)C1=O,69*,nt,nt
O=C(CC(=O)Nc1cccc(C(F)(F)F)c1)Nc1cccc(C(F)(F)F)c1,99*,nt,nt
COc1cccc(NC(=O)c2ccc3ccccc3n2)c1,4,nt,nt
CCOC(=O)c1cc(-c2ccc(/C=N\n3cnnc3)o2)ccc1Cl,-6,-29,1.3
O=C(O)c1cccc2c1NC(c1cccc(Cl)c1Cl)C1CC=CC21 (stereo unspecified),88*,nt,nt
Clc1ccc(N2CCN(/N=C/c3ccc(Cl)cc3Cl)CC2)cc1,2,nt,nt
COc1cccc2c1NC(c1ccccc1Cl)C1CC=CC21 (stereo unspecified),-6,nt,nt
COc1cc(C(=O)O)c(-n2c(C)ccc2C)cc1OC,41,nt,nt
CCOP(=O)(CN1CCN(CP(=O)(OCC)OCC)CC1)OCC,3,nt,nt
COC(=O)/C=C(\C)NCCN/C(C)=C/C(=O)OC,105*,nt,nt
Cc1c(C(=O)O)c(-c2ccccc2)nn1-c1ccccc1,11,5,0.99
COc1cc(/C=C2/SC(=S)N(CC(=O)O)C2=O)cc(Cl)c1O,98*,nt,nt
O=C(c1ccccc1F)N1CCN(C2CC3CCC2C3)CC1 (stereo unspecified),6,nt,nt
COc1cc([N+](=O)[O-])cc(C=C2C(=O)N(C)C(=O)N(C)C2=O)c1O,4,nt,nt
COc1ccc(/C=C/C(=O)NCCSCc2ccccc2)cc1OC,-3,nt,nt
O=C(O)C1Nc2ccc([N+](=O)[O-])cc2C2C=CCC12 (stereo unspecified),104*,nt,nt
CCOc1cc([N+](=O)[O-])cc(/C=C2\SC(=S)N(C)C2=O)c1O,66*,nt,nt
COC(=O)c1ccc(C(=O)OC)c(NC(=O)COc2ccc(C)cc2C)c1,-8,nt,nt
SMILES,HePTP inh,AP ELISA ortho,A340 absorber
CN1CCN(CCC(=O)N/N=C/c2cccnc2)CC1,1,nt,nt
Cc1ccc(C(=O)O)cc1-n1c(C)ccc1C,104*,nt,nt
Clc1ccc(OCCOCCN2CCCCC2)c2ccccc12,-11,nt,nt
CCOc1ccc(C(=O)Nc2ccc(OC(F)(F)F)cc2)cc1Br,8,nt,nt
COc1ccc(CCN2C(=O)CC(N3CCN(c4ccccn4)CC3)C2=O)cc1OC (stereo unspecified),8,33*,1.1
O=C(O)/C=C/c1cccc(N2C(=O)C=CC2=O)c1,89*,nt,nt
COc1ccc(N2C(=O)c3ccc(C(=O)Nc4cc(Cl)ccc4C(=O)O)cc3C2=O)cc1,102*,nt,nt
O=C(O)C(Cc1ccccc1)NC(=S)Nc1ccccc1 (stereo unspecified),12,nt,nt
C=CCn1c(SCC(=O)Nc2ccc3c(c2)OCO3)nnc1-c1ccccc1OC,-2,3,0.96
O=C(c1cc(-c2cccs2)nc2ccccc12)N1CCN(c2ccccc2)CC1,0,nt,nt
COc1ccc(Br)cc1C(=O)O,8,11,1
CCCC1=NN2C(=N)/C(=C/c3ccc(-c4ccc([N+](=O)[O-])cc4C)o3)C(=O)N=C2S1,82*,nt,nt
O=C1NC(=S)N(c2ccc(F)cc2)C(=O)/C1=C/c1ccc(-c2cccc(C(=O)O)c2)o1,44,nt,nt
O=C1C2CC=CCC2C(=O)N1c1ccc(OCC(O)CN2C(=O)c3ccccc3S2(=O)=O)cc1 (stereo unspecified),3,nt,nt
COc1cc(/C=N/N2C(=O)c3ccc4c5c(ccc(c35)C2=O)CC4)ccc1O,-5,nt,nt
O=C(c1ccc([N+](=O)[O-])cc1)n1c2c(c3ccccc31)CCCC2,104*,nt,nt
CN(C)/C=C1\CCCCC1=C(C#N)C#N,-15,nt,nt
O=C(c1ccc(-c2ccccc2)cc1)N1CCN(C2CC3CCC2C3)CC1 (stereo unspecified),71*,nt,nt
O=C(N/N=C\c1cc(I)ccc1O)c1ccc(Br)cc1,103*,nt,nt
COC(=O)c1ccc(-c2ccc(/C=C3\C(=O)NN(c4ccccc4)C3=O)o2)cc1,4,nt,nt
O=[N+]([O-])c1cccc(/C=N\Nc2nc(-c3ccccc3)cc(-c3ccccc3)n2)c1,5,nt,nt
CC(=O)N/N=C/c1nc2ccccc2[nH]1,2,nt,nt
O=C(/C=C/c1ccc(F)cc1)N1CCN(c2cccc(Cl)c2)CC1,104*,nt,nt
Cc1nc(Nc2nc(O)cc(=O)[nH]2)nc2c(C)cccc12,103*,nt,nt
CCOc1ccc(S(=O)(=O)N/N=C/c2c(C)[nH]c(=O)[nH]c2=O)cc1,6,nt,nt
SMILES,HePTP inh,AP ELISA ortho,A340 absorber
COc1ccc(C2NC(=O)NC(C)=C2C(=O)Nc2ccc(Cl)cc2)cc1 (stereo unspecified),-3,nt,nt
CCOC(=O)c1sc(NC(=O)c2cccc3ccccc23)nc1C,4,nt,nt
COc1cc(/C=C2\C(=O)NC(=S)N(c3ccccc3)C2=O)cc([N+](=O)[O-])c1O,59*,nt,nt
CC(=O)c1ccc(Nc2ncnc(Nc3ccc(C(C)=O)cc3)c2[N+](=O)[O-])cc1,0,nt,nt
O=C(Oc1ccc(/C=c2/sc3nc4ccccc4n3c2=O)cc1)c1ccccc1[N+](=O)[O-],-8,nt,nt
CC1CCN(C(=O)c2ccccc2NC(=O)c2ccco2)CC1,103*,nt,nt
CCOc1ccc(NC(=O)c2ccc(OC)c(OC)c2)c([N+](=O)[O-])c1,-7,nt,nt
CC1(C)Cc2ccccc2-c2nnc(SCC(=O)Nc3ccc4c(c3)OCO4)n21,13,56*,0.98
Cc1ccc(C(C)C)c(OCCNC(=O)c2cc(F)c(F)cc2Cl)c1,-8,nt,nt
CCOc1ccccc1/C=C1/C(=O)NN(c2ccc(C)c(C)c2)C1=O,-5,nt,nt
O=C(/C=C/c1ccco1)Nc1ccccc1C(=O)O,96*,nt,nt
CCCCCn1c(=NC(C)=O)c(C#N)cc2c(=O)n3ccccc3nc21,8,14,1.1
Cc1cc(Cl)c2cc(C(=O)O)ccc2n1,0,nt,nt
COc1ccc(NC(=O)C2(C)CC3C=CC2C3)cc1 (stereo unspecified),6,nt,nt
COc1cc(/C=C2/SC(=S)NC2=O)c([N+](=O)[O-])cc1OC,-5,nt,nt
CC(=O)NC1=NC(=O)/C(=C/c2cc(C)n(-c3ccc(NC(C)=O)cc3)c2C)S1,-2,nt,nt
O=C(O)C1Nc2c(C(=O)N3CCCC3)cccc2C2C=CCC12 (stereo unspecified),94*,nt,nt
Cc1cc(N)ccc1-n1c(C)ccc1C,8,-1,1
CC(=O)Nc1cc(-c2ccc(C)cc2)nn1Cc1ccccc1,104*,nt,nt
CCc1ccccc1NC(=O)CC1S\C(=N/N=C(C)/C=C/c2ccc(OC)cc2)NC1=O (stereo unspecified),0,nt,nt
CCCCCCCNC1CC(=O)N(c2ccc(OCCC)cc2)C1=O (stereo unspecified),3,nt,nt

# Compound activity as filed in PubChem BioAssay.
